Data reported in ChEMBL document CHEMBL1132942, “Quinolones: novel probes in antifilarial chemotheraphy” (2000).

Experiments:
[1] = Tested in vivo for sterilization of female worms; assay type: functional, Acanthocheilonema viteae; set-up: concentration or dose not given beside the values
[2] = tested on: Acanthocheilonema viteae; assay: (§1) Tested in vivo for Acanthocheilonema viteae at 200 mg/kg X 5 days(perorally); assay type: functional; conditions: route oral
Summary of the method: (§2)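 A. viteae transmitted to male M. coucha (6 weeks old) via vector tick Ornithodorus moubata. Test agents given orally at 200 mg/kg daily for five consecutive days. Micro- and macrofilaricidal activity assessed per earlier-described methods.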

[3] = tested on: Acanthocheilonema viteae; assay: as §1; assay type: functional; conditions: route oral; summary of the method: as §2; remark: listed apart in the source

Row | SMILES | Reduction [1] | Reduction [2] | Reduction [3]
1 | CCCCCCCCNC(=O)c1cnc2c(F)cccc2c1O | 25% | 47% | 37%
2 | O=C(NC1CCCCC1)c1cnc2ccc(F)cc2c1O | 36% | 31% | 50%
3 | CCN(CC)CCCC(C)NC(=O)c1cnc2cc(Cl)c(F)cc2c1O (stereo unspecified) | 0% | 0% | 60%
4 | O=C(NC1CCCCC1)c1cnc2ccccc2c1O | – | 100% | 90%
5 | O=C(NC1CCCCC1)c1cnc2ccc([N+](=O)[O-])cc2c1O | 0% | 0% | 54%
6 | CCCCCCCCNC(=O)c1cnc2c(C)cccc2c1O | 0% | 0% | 17%
7 | CCCCCCCCNC(=O)c1cnc2ccccc2c1O | 0% | 0% | 25%
8 | CCCCCCCCNC(=O)c1cnc2ccc(Cl)cc2c1O | 0% | 50% | 30%
9 | CCN(CC)CCCC(C)NC(=O)c1cnc2ccc([N+](=O)[O-])cc2c1O (stereo unspecified) | 0% | 0% | 54%
10 | O=C(NC1CCCCC1)c1cnc2cc([N+](=O)[O-])ccc2c1O | 0% | 80% | 24%
11 | CCCCCCCCNC(=O)c1cnc2ccc(F)cc2c1O | 0% | 0% | 48%
12 | CCCCCCCCNC(=O)c1cnc2ccc([N+](=O)[O-])cc2c1O | 100% | 38% | 40%
13 | Cc1cccc2c(O)c(C(=O)NC3CCCCC3)cnc12 | 0% | 0% | 54%
14 | CCN(CC)C(=O)N1CCN(C)CC1.O=C(O)CC(O)(CC(=O)O)C(=O)O [DIETHYLCARBAMAZINE CITRATE] | 0% | 0% | 90%
